Each structure is given as a SMILES string. A value given as a limit tells only on which side of the number the result lay.

In general, IC50 refers to the concentration that inhibits the measured activity by half.

The nature of data set [1]: Retention time of compound in human BT549 cells at 2 uM incubated at 37 degree C measured after 3 days by HPLC analysis. It is filed as ADME, cell-based. The note with it: bt-549, 72 h. The gist of the method:
(§1)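 MDA-MB-231 or BT-549 breast cancer cells were cultured with […] of compound for three days at 37 °C. Supernatant was analysed by HPLC. Cells were then washed and lysed with methanol, and the intracellular compound was measured by quantitative HPLC dosage, giving mol per sample.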

The nature of data set [2]: Retention time of compound in human MDA-MB-231 cell lysates at 2 uM incubated at 37 degree C measured after 3 days by HPLC analysis. It is filed as ADME, subcellular, Lysate. The following applies: mda-mb-231, 72 h. The gist of the method: as §1
In data set [3] the test system is MDA-MB-231. Put plainly: Antiproliferative activity against human MDA-MB-231 cells expressing NRP1 assessed as cell viability measured after 48 hrs by MTT assay. It is filed as functional, cell-based. The following applies: MDA-MB-231, 48 h.
Data set [4] can be described thus: Chemical stability of compound in DMSO/aqueous buffer at 1 mg at pH 0.9 to 8.4 incubated at 25 degree C and measured upto 16 days by HPLC analysis. The note with it: read-out: Stability. It is filed as physicochemical. The gist of the method: (§2)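 Compound held in aqueous buffers at pH 0.9, 7.4 and 8.4 at 25 °C or 37 °C for up to 16 days; the chromatographic profile was followed by HPLC.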

Data set [5] can be described thus: Retention time of compound at 1mg measured immediately by HPLC analysis. It is filed as physicochemical.
A short description of data set [6]: Retention time of compound in human BT549 cell lysates at 2 uM incubated at 37 degree C measured after 3 days by HPLC analysis. The following applies: bt-549, 72 h. The class given is ADME, subcellular, Lysate. An outline of the steps:
as §1

Data set [7] can be described thus: Retention time of compound in human MDA-MB-231 cells at 2 uM incubated at 37 degree C measured after 3 days by HPLC analysis. The class given is ADME, cell-based. The following applies: mda-mb-231, 72 h. The gist of the method: as §1
Data set [8] in a line: Retention time of compound at in pH 8.4 at 1 mg incubated at 37 degree C by HPLC analysis. The class given is physicochemical. An outline of the steps:
as §2

A short description of data set [9]: Retention time of compound in pH 0.91 at 1 mg incubated at 37 degree C by HPLC analysis. It is filed as physicochemical. An outline of the steps: as §2
Data set [10] is described as follows: Retention time of compound in pH 7.4 at 1 mg incubated at 37 degree C by HPLC analysis. It is filed as physicochemical. An outline of the steps:
as §2

Data set [11] concerns MDA-MB-231. Put plainly: Antitumour activity against human MDA-MB-231 cells xenografted in nude mouse assessed as reduction in tumour growth at 50 mg/kg, po administered every 3 days for 20 days and measured 3 times a week by caliper method relative to control. The note with it: MDA-MB-231, po, read-out: TGI. (Xenograft models place foreign cells or tissue in a host animal.)
Data set [12] in a line: Chemical stability of compound in DMSO/aqueous buffer at 1 mg at pH 0.9 to 8.4 incubated at 37 degree C and measured upto 16 days by HPLC analysis. It is filed as physicochemical. The note with it: read-out: Stability. The gist of the method:
as §2

Data set [13] relates to MDA-MB-231. Put plainly: Antiproliferative activity against human MDA-MB-231 cells expressing NRP1 assessed as cell viability measured after 72 hrs by MTT assay. The following applies: MDA-MB-231, 72 h. The class given is functional, cell-based. A general note: Formazan colour is commonly taken as a measure of viable cells.
Data set [14] has as its system BT-549. Description: Antiproliferative activity against human BT549 cells expressing NRP1 assessed as cell viability measured after 48 hrs by MTT assay. The class given is functional, cell-based. The following applies: BT-549, 48 h.
The nature of data set [15]: Drug uptake in human BT549 cells at 2 uM incubated at 37 degree C measured after 3 days by HPLC analysis. It is filed as ADME, cell-based. The following applies: bt-549, 72 h. An outline of the steps: as §1
The subject of data set [16] is BT-549. Description: Antiproliferative activity against human BT549 cells expressing NRP1 assessed as cell viability measured after 72 hrs by MTT assay. The class given is functional, cell-based. The note with it: BT-549, 72 h.
A short description of data set [17]: Drug uptake in human MDA-MB-231 cells at 2 uM incubated at 37 degree C measured after 3 days by HPLC analysis. It is filed as ADME, cell-based. The note with it: mda-mb-231, 72 h. The gist of the method: as §1

For `CCOc1ccccc1NC(=O)c1ccc(C)c(S(=O)(=O)Nc2ccc(C)cc2)c1`, the Retention_time in data set [1] is 4.05 min; in data set [2], 4.025 min; in data set [5], 4.075 min; in data set [6], 3.992 min; in data set [7] it was 4.492 min; in data set [8], 4.05 min. For the same compound, the Retention_time in data set [9] amounted to 4.058 min; in data set [10], 4.067 min. Besides, the IC50 with MDA-MB-231 [3] was determined as 4.9 µM; in the data set on MDA-MB-231 [13], 0.2 µM; in the data set with BT-549 [14] it was 2.1 µM; in the data set on BT-549 [16], 0.1 µM. In addition, the remaining at 384 h in [4] and in [12] was 100% in each case. The inhibition in vivo at 50 mg/kg in the data set on MDA-MB-231 [11] is over 60%. Also, the Drug uptake worked out at 1.4 nmol in [15] and 5.14 nmol in [17].

Consider `CCN(CC)CCNC(=O)c1c(C)[nH]c(/C=C2\C(=O)Nc3ccc(F)cc32)c1C` [SUNITINIB], for which the IC50 with MDA-MB-231 [3] worked out at 2.6 µM; in the data set with MDA-MB-231 [13], 3.7 µM; with BT-549 [14], 2.2 µM; in the data set on BT-549 [16] it was 3.5 µM.

The values above are taken from ChEMBL document CHEMBL4406901, “Synthesis, 3D-structure and stability analyses of NRPa-308, a new promising anti-cancer agent” (Bioorg Med Chem Lett, 2019).
